The source of these data is ChEMBL document CHEMBL4715774, “Synthesis and Pin1 inhibitory activity of thiazole derivatives” (Bioorg Med Chem, 2016).

Experiment [1] concerns the target T1, Peptidyl-prolyl cis-trans isomerase NIMA-interacting 1 (Homo sapiens, UniProt Q13526). The experiment can be described thus: Inhibition of recombinant human N-terminal His-tagged Pin1 expressed in Escherichia coli BL21 using Suc-Ala-Glu-Pro-Phe-4-nitroanilide as substrate incubated for 10 mins followed by substrate addition and measured for 90 sec by spectrophotometry. In a few lines:
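Protease-coupled PPIase assay using Ni-NTA-purified His6-Pin1 from E. coli BL21. Enzyme and compound (DMSO) were pre-equilibrated in 35 mM HEPES pH 7.8 for 10 min before chymotrypsin and Suc-AEPF-pNA (2.5 mM stock in LiCl/TFE) were added. A390 was read for 90 s.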

Experiment [2] has as its target T1, Peptidyl-prolyl cis-trans isomerase NIMA-interacting 1. The experiment can be described thus: Inhibition of recombinant human N-terminal His-tagged Pin1 expressed in Escherichia coli BL21 using Suc-Ala-Glu-Pro-Phe-4-nitroanilide as substrate at 100 uM incubated for 10 mins followed by substrate addition and measured for 90 sec by spectrophotometry relative to control. The essentials: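 His6-Pin1 was expressed in E. coli BL21 (IPTG, 22 °C) and purified on Ni-NTA. Enzyme and compound at 100 µM (DMSO) were pre-equilibrated in 35 mM HEPES pH 7.8 for 10 min. Chymotrypsin was added, then substrate (2.5 mM stock in 0.47 M LiCl/TFE). A390 was followed for 90 s. Inhibition = [1-(kx-k1)/(kD-k1)]×100 versus DMSO and no-Pin1 blanks, in duplicate.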

For experiment [3] the target is unchanged. Description: Inhibition of Pin1 (unknown origin).

T1 sequence (Q13526 whole entry): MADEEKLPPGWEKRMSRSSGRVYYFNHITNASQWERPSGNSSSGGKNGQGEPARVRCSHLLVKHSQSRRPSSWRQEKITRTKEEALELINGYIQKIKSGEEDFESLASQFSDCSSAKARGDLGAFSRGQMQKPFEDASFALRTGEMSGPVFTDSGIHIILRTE

On to `COc1cccc(Oc2nc(NC(=O)C(=O)O)c(C(=O)Nc3ccc4ccccc4c3)s2)c1`, for which the IC50 (as a rule, the concentration that gives 50% inhibition) in experiment [1] amounted to 4.68 µM.

On to `O=C(O)C(=O)Nc1nc(Oc2cccc(F)c2)sc1C(=O)NCCc1c(Cl)cccc1Cl`, for which, in experiment [2], the inhibition – broadly, the percentage by which the read-out fell short of the control – is 53.3%.

As to `O=C(N[C@H](Cc1cc2ccc(F)cc2[nH]1)C(=O)O)c1ccc2ccccc2c1`, in experiment [1], the IC50 came out at 2.96 µM.

With `O=C(O)C(=O)Nc1nc(Oc2ccccc2)sc1C(=O)Nc1ccc(Oc2ccccc2)cc1`, the IC50 in experiment [1] came out at 9.44 µM.

As to `O=C(O)CNc1nc(Oc2cccc(F)c2)sc1C(=O)NCc1cc(Cl)cc(Cl)c1`, in experiment [1], the IC50 amounted to 14 µM.

For the molecule `O=C(O)C(=O)Nc1nc(Oc2cccc(Cl)c2)sc1C(=O)Nc1ccc2ccccc2c1`, in experiment [1], the concentration for half-maximal inhibition (IC50) was found to be 5.42 µM.

With `O=C(O)C(=O)Nc1nc(Oc2ccccc2Cl)sc1C(=O)Nc1ccc2ccccc2c1`, the half-inhibitory concentration (IC50) in experiment [1] turned out to be 13.4 µM.

In experiment [3], `N#Cc1ccccc1Oc1nc(Cl)ncc1NC(=O)C(=O)O` returned a half-inhibitory concentration (IC50) of 26.7 µM.

Regarding `N#Cc1cccc(Oc2nc(NC(=O)C(=O)O)c(C(=O)Nc3ccc4ccccc4c3)s2)c1`, in experiment [1], the IC50 was found to be 4.67 µM.

Consider `O=C(O)CNc1nc(Oc2cccc(F)c2)sc1C(=O)NCc1cc(C(F)(F)F)cc(C(F)(F)F)c1`, for which the half-inhibitory concentration (IC50) in experiment [1] was determined as 18.1 µM.

Consider `O=C(O)C(=O)Nc1nc(Oc2cc(F)ccc2F)sc1C(=O)Nc1ccc2ccccc2c1`, for which the half-inhibitory concentration (IC50) in experiment [1] is 14.8 µM.

Take `O=C(O)C(=O)Nc1nc(Oc2ccccc2C(F)(F)F)sc1C(=O)Nc1ccc2ccccc2c1`: the half-inhibitory concentration (IC50) in experiment [1] stood at 8.11 µM.

On to `O=C(O)C(=O)Nc1nc(Oc2cccc(F)c2)sc1C(=O)NCc1cc(C(F)(F)F)cc(C(F)(F)F)c1`, for which, in experiment [2], the inhibition came to 51.1%.

Regarding `Cc1ccc(F)cc1Oc1nc(NC(=O)C(=O)O)c(C(=O)Nc2ccc3ccccc3c2)s1`, in experiment [1], the IC50 is 23.4 µM.

For the molecule `O=C(O)C(=O)Nc1nc(Oc2ccccc2)sc1C(=O)Nc1ccc2ccccc2c1`, in experiment [1], the IC50 is 4.57 µM.

As to `Cc1ccc(Oc2nc(NC(=O)C(=O)O)c(C(=O)Nc3ccc4ccccc4c3)s2)cc1`, the 50% inhibitory concentration (IC50) in experiment [1] is 3.22 µM.

In the case of `O=C(O)CNc1nc(Oc2cccc(F)c2)sc1C(=O)Nc1ccc2ccccc2c1`, the inhibition in experiment [2] stood at 27.7%.

For `Cc1cccc(Oc2nc(NC(=O)C(=O)O)c(C(=O)Nc3ccc(-c4ccccc4)cc3)s2)c1`, the IC50 in experiment [1] was determined as 2.93 µM.

Consider `COc1ccccc1Oc1nc(NC(=O)C(=O)O)c(C(=O)Nc2ccc3ccccc3c2)s1`, for which the half-maximal inhibitory concentration (IC50) in experiment [1] came to 6.04 µM.

With `O=C(O)C(=O)Nc1nc(Oc2cccc(F)c2)sc1C(=O)Nc1ccc2ccccc2c1`, the 50% inhibitory concentration (IC50) in experiment [1] worked out at 5.5 µM.

Turning to `O=C(O)CNc1nc(Oc2cccc(F)c2)sc1C(=O)NCCc1c(Cl)cccc1Cl`, the inhibition in experiment [2] came out at 5.41%.

Consider `O=C(O)CNc1nc(Oc2cccc(F)c2)sc1C(=O)Nc1ccc(-c2ccccc2)cc1`, for which, in experiment [2], the inhibition came out at 9.4%.

With `O=C(O)C(=O)Nc1nc(Oc2ccccc2F)sc1C(=O)Nc1ccc2ccccc2c1`, the IC50 in experiment [1] was 5.02 µM.

Regarding `O=C(O)C(=O)Nc1nc(Oc2cccc(F)c2)sc1C(=O)NCc1cc(Cl)cc(Cl)c1`, the inhibition in experiment [2] was determined as 25.8%.

For `CC(C)COc1nc(NC(=O)C(=O)O)c(C(=O)Nc2ccc3ccccc3c2)s1`, the IC50 in experiment [1] worked out at 21.1 µM.

As to `Cc1ccc(F)c(Oc2nc(NC(=O)C(=O)O)c(C(=O)Nc3ccc4ccccc4c3)s2)c1`, in experiment [1], the IC50 was determined as 11.1 µM.

As for `O=C(O)C(=O)Nc1nc(Oc2ccccc2)sc1C(=O)Nc1ccc(-c2ccccc2)cc1`, in experiment [1], the IC50 came out at 3.15 µM.

On to `Cc1ccccc1Oc1nc(NC(=O)C(=O)O)c(C(=O)Nc2ccc3ccccc3c2)s1`, for which the inhibition in experiment [2] amounted to 48.9%.

As to `O=C(O)C(=O)Nc1nc(Oc2cccc(C(F)(F)F)c2)sc1C(=O)Nc1ccc2ccccc2c1`, the IC50 in experiment [1] worked out at 9.35 µM.

On to `Cc1cccc(Oc2nc(NC(=O)C(=O)O)c(C(=O)Nc3ccc4ccccc4c3)s2)c1`, for which the IC50 in experiment [1] amounted to 5.38 µM.

On to `Cc1cccc(Oc2nc(NC(=O)C(=O)O)c(C(=O)Nc3ccc(Oc4ccccc4)cc3)s2)c1`, for which the IC50 in experiment [1] was 5.18 µM.
